Screening results (PubChem BioAssay)
PfHsp90 set2: growth inhibition of yeast expressing Plasmodium Hsp90. inhibition, % at 9.4 µM. actives 0.32% (n = 310,000). S. cerevisiae expressing PfHsp90, BacTiter-Glo ATP, 48 h; yeast lacking PDR1 and PDR3 efflux regulators;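 active = every replicate shows inhibition above about 80%, whatever the replicate mean, limit read from the data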;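 also: 0% = DMSO neutral controls and 100% = 20 µM radicicol positive controls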
HSF-1 act: increases HSF-1 driven luciferase reporter signal; NIH3T3-HGL HSF-1 luciferase reporter, MG132, 8 h; 100% = twice DMSO control signal; activation, % at 9 µM; actives 1.7% (n = 300,000);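 active = mean replicate activation of at least 50% with a set share of replicates each reaching 50%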;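 also: 0% = median of the neutral control wells and 100% = twice that signal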
PvdQ inh: P. aeruginosa PvdQ acylase inhibition. purified PvdQ acylase, fluorescence plate reader. actives 0.063% (n = 340,000). inhibition, % at 10 µM; in the data active = inhibition above about 30%, passing the limit was not always enough;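 also: 0% = vehicle neutral wells and 100% = reference inhibitor wells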
T cruzi repl: T. cruzi replication inhibition; T. cruzi beta-gal in NIH3T3, luminescence, 90 h; actives 1.4% (n = 300,000); inhibition, % (concentration not given with the values); AID 1885;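 active = mean inhibition across valid replicates above about 55%, limit read from the data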;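 also: signal also drops with host cell toxicity which is not excluded here; 0% = plate median of DMSO wells and 100% = zero luminescence signal; higher percent means less beta-gal luminescence so fewer parasites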
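assay system = mouse NIH/3T3 fibroblasts infected with β-gal-expressing T. cruzi Tulahuen C4 | input = 5,000 NIH/3T3 host cells per well | buffer or medium = DMEM plus 2% FBS | timing = 3 h host attachment, then at least 90 h co-culture | measured by = GalScreen luminescence, 60 min | evaluation = luminescence reflecting intracellular parasite burden, expressed as percent inhibition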
N-glyco inh: blocks N-linked glycosylation in D54 reporter cells. actives 0.23% (n = 360,000). D54 ERlucT glycosylation luciferase reporter, 24 h; percent of 100 nM tunicamycin response. reporter increase, % at 12.5 µM;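 active = mean luciferase reporter signal, scaled so untreated is 0 and the glycosylation-blocking control 100, at or above a set limit in every replicate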;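 also: luciferase carries N-glycosylation sites so blocking glycosylation raises the light; 0% = median of neutral control wells and 100% = median of 100 nM tunicamycin wells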
CaV13 FRET inh: Disruptors of the CACNA1D IQ motif to Ca2+-dependent inactivation inhibitor domain association, primary screening, Förster resonance energy transfer in intact living …; HEK cells, CFP/YFP FRET ICDI-IQ, plate reader, 10 min; percent FRET-ratio fall versus neutral wells; inhibition, % at 12.3 µM; actives 0.098% (n = 340,000);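 active = mean replicate inhibition of at least 30% and at least 1% of replicates passing that level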;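 also: 0% = median of the neutral control wells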
Starred values were filed as active, the others as inactive. This is a sample that favours compounds with a hit; in the whole collection about 3% have one here.

CCCCCCCCCC[n+]1cccc2c3ccccc3ccc21 was read as PfHsp90 set2 4, HSF-1 act -20, PvdQ inh -17, T cruzi repl 70*, N-glyco inh 19 and CaV13 FRET inh -19.
O=C(N[C@H](C(=O)N1CCC[C@H]1C(=O)NC1CCCC1)c1ccccc1)c1ccccc1 was read as CaV13 FRET inh -3.
`CCCNC(=O)c1c(CSc2ccc(Cl)cc2)noc1C(=O)NCc1ccccc1` gave PfHsp90 set2 -33, HSF-1 act 54*, PvdQ inh -12, T cruzi repl 27, N-glyco inh -3 and CaV13 FRET inh -12.
`O=S(=O)(NC1CC2CCC1C2)c1ccc2c(c1)OCCO2` (stereo not given) gave PfHsp90 set2 21, HSF-1 act -7, PvdQ inh 0, T cruzi repl -15, N-glyco inh 0 and CaV13 FRET inh 0.
`N/C(Cc1nc(-c2ccc(F)cc2)cs1)=N\O` gave PfHsp90 set2 -9, HSF-1 act 23, PvdQ inh -9, T cruzi repl 44, N-glyco inh 1 and CaV13 FRET inh -4.
`Cc1ccc(C(=O)N(CCC2=CCCCC2)c2c(N)n(Cc3ccccc3)c(=O)[nH]c2=O)o1` gave PfHsp90 set2 10, HSF-1 act 0, PvdQ inh -9, T cruzi repl 3, N-glyco inh -2 and CaV13 FRET inh -2.
For CC1=NNC(=O)/C1=C\c1cn(-c2ccccc2)nc1-c1ccc(F)cc1 the results were HSF-1 act 146*, PvdQ inh 1, T cruzi repl 26 and N-glyco inh -10.
`Cc1nc(NCCc2cnc[nH]2)c2oc3ccccc3c2n1` gave PfHsp90 set2 -26, HSF-1 act -9, PvdQ inh -12, T cruzi repl 71*, N-glyco inh 4 and CaV13 FRET inh -9.
For Cc1c(Cl)ccc2c1NC(=O)[C@]21N[C@@H](CCC(N)=O)[C@H]2C(=O)N(c3ccc(F)cc3)C(=O)[C@H]21 the results were PfHsp90 set2 4, HSF-1 act -2, PvdQ inh -2, T cruzi repl -9, N-glyco inh 4 and CaV13 FRET inh -4.
Screening COc1ccc(-c2nnc(SCc3ccccc3F)o2)cc1 returned HSF-1 act 54*, PvdQ inh -24, T cruzi repl 7, N-glyco inh -11 and CaV13 FRET inh -2.
`Cc1nc2ccc(Br)cc2c(=O)n1Cc1cccs1` gave PfHsp90 set2 -3, HSF-1 act 54*, PvdQ inh -2, T cruzi repl 18, N-glyco inh -1 and CaV13 FRET inh -5.
`c1ccc(OCc2nc(-c3cccs3)no2)cc1` gave PfHsp90 set2 6, HSF-1 act 59*, PvdQ inh -5, T cruzi repl 4, N-glyco inh -3 and CaV13 FRET inh -8.
Screening c1ccc(Cn2nnnc2C(c2ccncc2)N2CCOCC2)cc1 (stereo not given) returned PfHsp90 set2 5, HSF-1 act -6, PvdQ inh -25, T cruzi repl -3, N-glyco inh 1 and CaV13 FRET inh -8.
O=C1Nc2ccccc2S/C1=C/NCc1ccccc1Cl was read as PfHsp90 set2 5, HSF-1 act 13, PvdQ inh -11, T cruzi repl 5, N-glyco inh -1 and CaV13 FRET inh -2.
Cn1c(CCN2CCN(c3ccccc3)CC2)nc2cc(NC(=O)c3ccco3)ccc21 was read as PfHsp90 set2 32, HSF-1 act 128*, PvdQ inh -6, T cruzi repl 1, N-glyco inh -2 and CaV13 FRET inh -8.
C=CCc1ccccc1OCC(O)CN1CCN(C(=O)OCC)CC1 (stereo not given) was read as PfHsp90 set2 -8, HSF-1 act 6, PvdQ inh -15, T cruzi repl -6, N-glyco inh 2 and CaV13 FRET inh -3.
Cn1c(-c2ccc(F)cc2)cnc1SCC(=O)N1CCCc2ccccc21 was read as PfHsp90 set2 11, HSF-1 act 20, PvdQ inh -14, T cruzi repl 21, N-glyco inh 4 and CaV13 FRET inh 3.
For Cc1ccc(OCc2ccc(Br)cc2)c([N+](=O)[O-])n1 the results were HSF-1 act 77*, T cruzi repl -1 and CaV13 FRET inh -5.
CN(C)CCCN(C(=O)c1ccc(C(=O)c2ccccc2)cc1)c1nc2ccc(F)cc2s1 was read as PfHsp90 set2 -11, HSF-1 act 1, PvdQ inh -2, T cruzi repl 57*, N-glyco inh -3 and CaV13 FRET inh -17.
For Cc1ccccc1NC(=O)c1cccc(Cn2cc(Br)c([N+](=O)[O-])n2)c1 the results were PfHsp90 set2 24, HSF-1 act 17, PvdQ inh 1, T cruzi repl 48, N-glyco inh 0 and CaV13 FRET inh -4.
For O=C(COc1ccc(F)cc1)Nc1cc(S(=O)(=O)N2CCCCC2)ccc1N1CCCCC1 the results were HSF-1 act 4, PvdQ inh 11, T cruzi repl 55*, N-glyco inh -11 and CaV13 FRET inh -6.
For Oc1c(CN2CCOCC2)cc(COCc2ccccc2)c2cccnc12 the results were PfHsp90 set2 24, HSF-1 act -82, PvdQ inh 7, T cruzi repl 62*, N-glyco inh -7 and CaV13 FRET inh -4.
COc1cc2c(O)c3c(c(-c4ccc5c(c4)OCO5)c2cc1OC)C(=O)OC3 was read as PfHsp90 set2 -9, HSF-1 act -10, PvdQ inh -1, T cruzi repl 57*, N-glyco inh -13 and CaV13 FRET inh -5.
`O=C(OCC1CCC=CO1)C1CCC=CO1` (stereo not given) gave PfHsp90 set2 2, PvdQ inh 2, N-glyco inh 3 and CaV13 FRET inh -13.
C#CC[N+](C)(C)CCCCCCCCCCCC was read as PfHsp90 set2 13, HSF-1 act 5, PvdQ inh -16, T cruzi repl 50, N-glyco inh 144* and CaV13 FRET inh -6.
`O=C(Nc1ccc(-c2csc(-c3ccccc3)n2)cc1)c1ccccc1Cl` gave PfHsp90 set2 20, HSF-1 act 2, PvdQ inh -7, T cruzi repl 62* and N-glyco inh 4.
c1ccc2c(c1)OCc1nccn1-2 was read as CaV13 FRET inh -2.
Screening O=S1(=O)N[C@H](Cc2ccccc2)COc2cc(Br)ccc21 returned CaV13 FRET inh -5.
`COc1cc2c(cc1OC)C(C1C(=O)CC(C)(C)CC1=O)N(C(=O)CCl)CC2` (stereo not given) gave PfHsp90 set2 -4, HSF-1 act 6, PvdQ inh -14, T cruzi repl -13, N-glyco inh 0 and CaV13 FRET inh 2.
`CC1(C)Cc2nc(NCCN3CCOCC3)c(C#N)cc2CO1` gave PfHsp90 set2 7, HSF-1 act 103*, PvdQ inh -1, T cruzi repl -2 and N-glyco inh 2.
CCN(CC)c1ccc(/C=N/NC(=S)NCc2ccccc2)cc1 was read as PfHsp90 set2 -12, HSF-1 act 27, PvdQ inh -9, T cruzi repl 38, N-glyco inh -4 and CaV13 FRET inh -5.
